According to ChEMBL document CHEMBL4732158, “Bicyclic Ligand-Biased Agonists of S1P: Exploring Side Chain Modifications to Modulate the PK, PD, and Safety Profiles” (J Med Chem, 2021):

Key:
[1] = target: T1, Sphingosine 1-phosphate receptor 1 (Homo sapiens, UniProt P21453); assay: Displacement of [33P]-SIP from human recombinant S1P1 expressed in CHO cell membranes measured after 45 mins by TopCount scintillation counting method; parameters: species or system Cell membrane
[2] = target: T1, Sphingosine 1-phosphate receptor 1; assay: Agonist activity at recombinant human S1P1 expressed in CHO cell membranes assessed as stimulation of [35S]-GTPgammaS binding measured after 45 mins by liquid scintillation counting method; type: functional, Cell membrane
[3] = target: T1, Sphingosine 1-phosphate receptor 1; assay: Agonist activity at human recombinant C-terminal GFP-fused S1P1 expressed in CHO cells assessed as induction of receptor internalization incubated for 50 mins by fluorescence based confocal laser scanning microscopic analysis; type: cell-based
[4] = target: T1, Sphingosine 1-phosphate receptor 1; assay: Agonist activity at human recombinant S1P1 expressed in CHO cells assessed as stimulation of ERK phosphorylation incubated for 7 mins by microplate reader analysis; type: cell-based
[5] = target: Sphingosine 1-phosphate receptor 3 (Homo sapiens, UniProt Q99500); assay: Agonist activity at recombinant human S1P3 expressed in CHO cell membranes assessed as stimulation of [35S]-GTPgammaS binding measured after 45 mins by liquid scintillation counting method; type: functional, Membrane
[6] = system: Rattus norvegicus; assay: Reduction in circulating lymphocytes count in Lewis rat at 2 mg/kg, po measured at 4 hrs by hematology analyzer based analysis; type: functional; parameters: scale not given: the % may be the effect or the level left
In short: (§1)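 Lewis rats (n = 2−4) dosed orally; whole-blood lymphocyte counts taken 4 h and 24 h after dosing and reduction expressed versus vehicle-treated rats. Significance by ANOVA with Dunnett's test (p < 0.05 vs vehicle). Blood levels of parent and phosphate metabolite measured at the same time points in this PK/PD screen.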

[7] = Drug concentration in Lewis rat blood assessed as concentration of parent compound at 2 mg/kg, po measured at 4 hrs by LC-MS/MS analysis; type: ADME, organism-based; details: read-out: Ct; for concentration at 4 h: Lewis, blood; for concentration: in vivo, 2 mg/kg, 4 h
In short: (§2)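 Lewis rats (n = 2−4) dosed orally at 0.5, 1, 2 or 5 mg/kg; blood parent and phosphate metabolite concentrations and lymphocyte counts taken 4 and 24 h post-dose; phosphate-to-parent ratio from 24 h levels; significance versus vehicle by ANOVA with Dunnett's test.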

[8] = Reduction in circulating lymphocytes count in Lewis rat at 2 mg/kg, po measured at 24 hrs by hematology analyzer based analysis; type: Functional, organism-based; parameters: scale not given: the % may be the effect or the level left; details: in vivo; in short: as §1
[9] = Drug concentration in Lewis rat blood assessed as concentration of parent compound at 2 mg/kg, po measured at 24 hrs by LC-MS/MS analysis; type: ADME, organism-based; details: in vivo, read-out: Ct; in short: as §2
[10] = Ratio of drug metabolism in Lewis rat blood assessed as phosphate ester metabolite to parent drug at 2 mg/kg, po measured at 24 hrs by LC-MS/MS analysis; type: ADME, organism-based; details: in vivo; in short: as §2
[11] = Pulmonary toxicity in Lewis rat assessed as fold elevation of BAL protein content at 10 mg/kg, po by chemistry analyzer based analysis relative to control; type: organism-based; details: in vivo, 2 mg/kg, in the assay text read “2 mg/kg” for “10 mg/kg”
In short: (§3)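 Lewis rats dosed orally; bronchoalveolar lavage protein measured at study end, expressed as fold over vehicle control.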

[12] = Cardiotoxicity in human iPSC derived cardiomyocytes assessed as change in heart rate at 1 nM measured over 2 hrs by multi-electrode array relative to control; type: toxicity, cell-based; details: stem cell-derived cardiomyocyte, 0.001 µM
In short: (§4)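 Phosphate metabolite of each compound prepared and tested on cultured human induced pluripotent stem cell-derived cardiomyocytes at 1 and 10 nM; beat rate change averaged over three or more replicates per concentration unless noted (some n = 2).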

[13] = Cardiotoxicity in human iPSC derived cardiomyocytes assessed as change in heart rate at 10 nM measured over 2 hrs by multi-electrode array relative to control; type: toxicity, cell-based; details: stem cell-derived cardiomyocyte, 0.01 µM; in short: as §4
[14] = Reduction in circulating lymphocytes count in Lewis rat at 0.5 mg/kg, po measured at 4 hrs by hematology analyzer based analysis; type: ADME, organism-based; parameters: scale not given: the % may be the effect or the level left; details: in vivo; in short: as §2
[15] = Drug metabolism in Lewis rat blood assessed as parent compound concentration at 0.5 mg/kg, po measured at 4 hrs by LC-MS/MS analysis; type: ADME, organism-based; details: for Ct: in vivo, 0.5 mg/kg, 4 h, BLD = below limit of detection; in short: as §2
[16] = Reduction in circulating lymphocytes count in Lewis rat at 0.5 mg/kg, po measured at 24 hrs by hematology analyzer based analysis; type: ADME, organism-based; parameters: scale not given: the % may be the effect or the level left; details: in vivo; in short: as §2
[17] = Drug metabolism in Lewis rat blood assessed as parent compound concentration at 0.5 mg/kg, po measured at 24 hrs by LC-MS/MS analysis; type: ADME, organism-based; details: for concentration at 24 h: Lewis, blood, read-out: Ct; in short: as §2
[18] = Pulmonary toxicity in Lewis rat assessed as fold elevation of BAL protein content at 2 mg/kg, po by chemistry analyzer based analysis relative to control; type: organism-based; details: in vivo; in short: as §3
[19] = Half life in Lewis rat at 2 mg/kg, po measured at 4 to 72 hrs; type: ADME, organism-based; details: in vivo, time 4-72 hrs; for half-life: Lewis; for t1/2: 2 mg/kg
In short: (§5)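 Half-life estimated from oral-dosing blood PK profiles in Lewis rats sampled at four time points: 4, 24, 48 and 72 h.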

[20] = system: Rattus norvegicus; assay: Reduction in circulating lymphocytes count in Lewis rat at 1 mg/kg, po measured at 4 hrs by hematology analyzer based analysis; type: functional; parameters: scale not given: the % may be the effect or the level left; in short: as §2
[21] = Drug concentration in Lewis rat blood assessed as concentration of parent compound at 1 mg/kg, po measured at 4 hrs by LC-MS/MS analysis; type: ADME, organism-based; details: Lewis, blood, read-out: Ct; in short: as §2
[22] = Reduction in circulating lymphocytes count in Lewis rat at 1 mg/kg, po measured at 24 hrs by hematology analyzer based analysis; type: organism-based; parameters: scale not given: the % may be the effect or the level left; details: in vivo; in short: as §2
[23] = Drug metabolism in Lewis rat blood assessed as concentration of parent compound at 1 mg/kg, po measured at 24 hrs by LC-MS/MS analysis; type: ADME, organism-based; details: Lewis, blood, read-out: Ct; in short: as §2
[24] = Half life in Lewis rat at 1 mg/kg, po measured at 4 to 72 hrs; type: ADME, organism-based; details: in vivo, time 4-72 hrs; in short: as §5
[25] = Pulmonary toxicity in Lewis rat assessed as fold elevation of BAL protein content at 1 mg/kg, po by chemistry analyzer based analysis relative to control; type: organism-based; details: in vivo; in short: as §3
[26] = Drug metabolism in Lewis rat blood assessed as phosphate ester metabolite to parent ratio at 1 mg/kg, po measured at 24 hrs by LC-MS/MS analysis; details: in vivo
[27] = system: Rattus norvegicus; assay: Reduction in circulating lymphocytes count in Lewis rat at 5 mg/kg, po measured at 4 hrs by hematology analyzer based analysis; type: functional; parameters: scale not given: the % may be the effect or the level left; in short: as §1
[28] = Drug concentration in Lewis rat blood assessed as concentration of parent compound at 5 mg/kg, po measured at 4 hrs by LC-MS/MS analysis; type: ADME, organism-based; details: read-out: Ct; in short: as §2
[29] = Reduction in circulating lymphocytes count in Lewis rat at 5 mg/kg, po measured at 24 hrs by hematology analyzer based analysis; type: ADME, organism-based; parameters: scale not given: the % may be the effect or the level left; details: in vivo; in short: as §1
[30] = Drug concentration in Lewis rat blood assessed as concentration of parent compound at 5 mg/kg, po measured at 24 hrs by LC-MS/MS analysis; type: ADME, organism-based; in short: as §2
[31] = Pulmonary toxicity in Lewis rat assessed as fold elevation of BAL protein content at 5 mg/kg, po by chemistry analyzer based analysis relative to control; type: organism-based; details: in vivo; in short: as §3

T1 sequence (P21453 whole entry): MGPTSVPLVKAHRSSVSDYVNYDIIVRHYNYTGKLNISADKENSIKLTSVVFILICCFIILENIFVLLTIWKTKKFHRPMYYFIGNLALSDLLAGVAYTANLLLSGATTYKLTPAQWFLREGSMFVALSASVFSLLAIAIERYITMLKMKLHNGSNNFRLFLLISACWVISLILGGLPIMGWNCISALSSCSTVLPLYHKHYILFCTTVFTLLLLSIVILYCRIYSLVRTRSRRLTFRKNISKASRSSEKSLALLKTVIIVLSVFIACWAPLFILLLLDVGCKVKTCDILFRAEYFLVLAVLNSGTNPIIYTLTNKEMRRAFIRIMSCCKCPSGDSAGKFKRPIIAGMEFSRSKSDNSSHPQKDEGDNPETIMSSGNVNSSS
Sphingosine 1-phosphate receptor 3, sequence (Q99500 whole entry): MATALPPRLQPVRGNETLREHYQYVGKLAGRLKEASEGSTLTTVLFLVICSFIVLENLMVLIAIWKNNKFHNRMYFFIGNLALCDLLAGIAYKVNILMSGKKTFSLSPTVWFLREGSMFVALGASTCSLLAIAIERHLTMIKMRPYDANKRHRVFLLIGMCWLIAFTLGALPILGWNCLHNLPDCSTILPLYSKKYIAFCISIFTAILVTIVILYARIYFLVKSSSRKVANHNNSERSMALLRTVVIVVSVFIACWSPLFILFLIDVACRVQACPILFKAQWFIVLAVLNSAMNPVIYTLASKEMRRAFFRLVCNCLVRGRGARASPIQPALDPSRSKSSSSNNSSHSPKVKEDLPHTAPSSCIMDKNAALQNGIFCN

Row | Structure (SMILES) | Activity ([6]; 2 mg/kg, 4 h) | concentration at 4 h [7] | Activity [8] | concentration [9] | Ratio [10] | Activity [12] | Activity [13] | fold change (FC) [18] | further results
1 | COCCCCC[C@@H]1CCc2cc([C@H]3CC[C@](N)(COP(=O)(O)O)C3)ccc2C1 | – | – | – | – | – | – | – | – | IC50 [1]: 0.016 nM; EC50 [2]: 2.1 nM; EC50 [3]: 4.9 nM; EC50 [4]: 2.7 nM; EC50 [5]: > 1000 nM
2 | COCCCCC1CCc2cc([C@H]3CC[C@](N)(CO)C3)ccc2C1 (stereo in doubt; 13a) | 78% | 300 nM | 87% | 110 nM | 1.4 | – | – | – | fold change (FC) [11]: 1.7
3 | CCCCCSC[C@H]1CCc2cc([C@H]3CC[C@](N)(CO)C3)ccc2C1 | – | – | – | – | – | -29% | -41% | – | Activity [14]: 0%; Ct [15]: Bld; Activity [16]: 56%; Ct ([17]; in vivo, 0.5 mg/kg, 24 h, BLD = below limit of detection): Bld
4 | CCCSCC[C@@H]1CCc2cc([C@H]3CC[C@](N)(CO)C3)ccc2C1 | – | 193 nM | 73% | 72 nM | 0.17 | -43% | -42% | 1.1 | Activity [6]: 63%
5 | CCCCCSC[C@@H]1CCc2cc([C@H]3CC[C@](N)(CO)C3)ccc2C1 | – | – | – | – | – | – | – | – | Activity [14]: 0%; Ct [15]: Bld; Activity [16]: 63%; concentration at 24 h [17]: < 31 nM
6 | CCCCSCC1CCc2cc([C@H]3CC[C@](N)(CO)C3)ccc2C1 (single isomer, unassigned) | – | 138 nM | 44% | 110 nM | 0.23 | -14% | -25% | 1.1 | Activity [6]: 20%
7 | COCCCCCCC1CCc2cc([C@H]3CC[C@](N)(CO)C3)ccc2C1 (stereo in doubt; 25a) | 70% | 265 nM | 84% | 69 nM | 3.9 | -16% | -32% | 1.7 | half-life [19]: 31 h
8 | COCCCCCCC1CCc2cc([C@H]3CC[C@](N)(CO)C3)ccc2C1 (stereo in doubt; 25b) | 45% | – | 79% | 295 nM | 2.5 | -25% | – | 1.2 | concentration [7]: 320 nM; t1/2 [19]: 26 h
9 | CCOCCC[C@H]1CCc2cc([C@H]3CC[C@](N)(COP(=O)(O)O)C3)ccc2C1 | – | – | – | – | – | – | – | – | IC50 [1]: 0.04 nM; EC50 [2]: 2.1 nM; EC50 [3]: 0.4 nM; EC50 [4]: 5.2 nM; EC50 [5]: > 1000 nM
10 | CCCSCCC1CCc2cc([C@H]3CC[C@](N)(CO)C3)ccc2C1 (single isomer, unassigned) | – | – | – | – | – | -26% | -61% | – | Activity [14]: 0%; concentration at 4 h ([15]; Lewis, blood, read-out: Ct): 43 nM; Activity [16]: 60%; concentration at 24 h [17]: 20 nM
11 | COCCCCCC1CCc2cc([C@H]3CC[C@](N)(CO)C3)ccc2C1 (single isomer, unassigned; 23) | – | 129 nM | 81% | 51 nM | 8.2 | -20% | -40% | 1.9 | Activity [6]: 78%; half-life [19]: 15 h
12 | CC/C=C/CC[C@@H]1CCc2cc([C@H]3CC[C@](N)(CO)C3)ccc2C1 | – | – | – | – | – | -11% | -33% | – | Activity [20]: 27%; concentration at 4 h [21]: 66 nM; Activity [22]: 74%; concentration at 24 h [23]: 140 nM; half-life [24]: 4 h; fold change (FC) [25]: 1.1; Ratio [26]: 5.8
13 | CCCCS(=O)(=O)C[C@@H]1CCc2cc([C@H]3CC[C@](N)(CO)C3)ccc2C1 | – | – | – | – | – | – | – | – | Activity [27]: 13%; concentration at 4 h [28]: 44 nM; Activity [29]: 16%; Ct ([30]; in vivo, 5 mg/kg, 24 h, BLD = below limit of detection): Bld; fold change (FC) [31]: 0.8
14 | CCCOCCOC[C@@H]1CCc2cc([C@H]3CC[C@](N)(CO)C3)ccc2C1 | – | – | – | – | – | – | – | – | Activity [27]: 72%; concentration at 4 h [28]: 360 nM; Activity [29]: 70%; concentration at 24 h ([30]; Lewis, blood, read-out: Ct): 28 nM; fold change (FC) [31]: 1.4
15 | COCCCCC1CCc2cc([C@H]3CC[C@](N)(CO)C3)ccc2C1 (stereo in doubt; 13b) | 65% | – | 78% | 78 nM | 0.77 | -15% | -29% | – | concentration [7]: 271 nM; half-life [19]: 16 h; fold change (FC) [11]: 2.1
16 | COCCCC1CCc2cc([C@H]3CC[C@](N)(CO)C3)ccc2C1 (stereo in doubt; 22b) | 62% | – | 66% | 86 nM | 0.9 | -20% | -25% | 1.6 | concentration [7]: 215 nM; t1/2 [19]: 14 h
